Experimental data published in ChEMBL document CHEMBL5338714, “Design, synthesis and biological evaluation of biphenyl-benzamides as potent FtsZ inhibitors” (Eur J Med Chem, 2022).
Values after ≈ are worked out from the molar mass of the structure shown. Active and inactive are the calls of the source. No cut-off for these calls is given here.

Columns and labels:
[1] = Metabolic stability in rat liver microsomes assessed as half life preincubated for 5 mins followed by NADPH addition measured upto 45 mins by LC/MS analysis; format: ADME, Microsome; details: time < 50 min
Method in brief: (§1)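 Liver microsomes at 0.75 mg/mL final protein, with test article and NADPH regeneration system (6 mM) in 100 mM phosphate buffer, pH 7.4. Preincubated 5 min at 37 °C, then started with NADPH. Quenched with acetonitrile containing internal standard at 5, 15, 30 and 45 min, centrifuged, and percent remaining measured by LC/MS. Ketanserin served as reference.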

Staphylococcus aureus [2] = test: Antibacterial activity against Staphylococcus aureus ATCC29213 assessed as bacterial growth inhibition incubated for 18 hrs by CLSI based broth microdilution method; format: functional
Method in brief: (§2)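 CLSI broth microdilution. Log-phase bacteria in Mueller Hinton broth added to 2-fold serial dilutions spanning 128 to 0.25 or 2 to 0.004 µg/mL. Incubated aerobically for 18 h at 37 °C, then OD600 read. MIC is the lowest concentration giving ≥90% growth inhibition; three independent assays.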

[3] = Metabolic stability in mouse liver microsomes assessed as compound remaining preincubated for 5 mins followed by NADPH addition measured after 45 mins by LC/MS analysis; format: ADME, Microsome; details: time 50 min, read-out: Stability
Method in brief: (§3)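 Liver microsomes (final protein 0.75 mg/mL) with compound in 100 mM phosphate buffer pH 7.4, preincubated 5 min at 37 °C. Reaction started with NADPH regeneration system, stopped at 5, 15, 30 and 45 min with acetonitrile containing internal standard. Percent remaining measured by LC/MS, with ketanserin as reference; variation given as RSD of area ratio.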

Bacillus subtilis [4] = test: Antibacterial activity against Bacillus subtilis MG27 assessed as bacterial growth inhibition incubated for 18 hrs by CLSI based broth microdilution method; format: functional; method in brief: as §2
[5] = AUC (0 to infinity) in ICR mouse at 5 mg/kg, po measured for 0.25 to 24 hrs by LC-MS/MS analysis; format: ADME, organism-based; parameters: time upper 24 hrs, time lower 0.25 hrs, dose 5 mg/kg, route po; details: in vivo
Method in brief: (§4)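 Male ICR mice dosed orally with a solution of 5% DMSO, 4% ethanol, 5% Cremophor EL and 86% water. Blood collected at 15, 30 min, 1, 2, 4, 6, 8 and 24 h; plasma stored at -20 °C. Plasma levels measured by LC-MS/MS; parameters by non-compartmental analysis, with bioavailability relative to the 1 mg/kg iv dose.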

Staphylococcus aureus [6] = test: Antibacterial activity against Staphylococcus aureus ATCC25923 assessed as bacterial growth inhibition incubated for 18 hrs by CLSI based broth microdilution method; format: functional; method in brief: as §2
Bacillus subtilis [7] = test: Selectivity ratio of MBC for Bacillus subtilis ATCC9372 to MIC for Bacillus subtilis ATCC9372; format: functional
Method in brief: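 After 24 h of broth microdilution, 5 µL from clear wells plated on LB agar and incubated aerobically for 24 h at 37 °C. MBC is the lowest concentration with no colonies. Ratio is MBC over MIC, with ≤4 taken as bactericidal and >4 as bacteriostatic.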

[8] = Metabolic stability in mouse liver microsomes assessed as compound remaining preincubated for 5 mins followed by NADPH addition measured after 5 mins by LC/MS analysis; format: ADME, Microsome; details: time 10 min, read-out: Stability; method in brief: as §3
[9] = Cmax in ICR mouse at 5 mg/kg, po measured for 0.25 to 24 hrs by LC-MS/MS analysis; format: ADME, organism-based; parameters: time upper 24 hrs, dose 5 mg/kg, time lower 0.25 hrs, route po; details: in vivo; method in brief: as §4
[10] = AUC (0 to t) in ICR mouse at 1 mg/kg, iv measured for 0.08 to 24 hrs by LC-MS/MS analysis; format: ADME, organism-based; parameters: time 0.08-24 hrs, dose 1 mg/kg, route iv; details: in vivo
Method in brief: (§5)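 Male ICR mice, single intravenous dose formulated in 5% DMSO, 4% ethanol, 5% Cremophor EL, 86% water. Blood sampled at 5, 15, 30 min, 1, 2, 4, 8 and 24 h; plasma stored at -20 °C. Compound quantified by LC-MS/MS, with parameters from non-compartmental analysis.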

[11] = Metabolic stability in human liver microsomes assessed as half life preincubated for 5 mins followed by NADPH addition measured upto 45 mins by LC/MS analysis; format: ADME, Microsome; details: time < 50 min; method in brief: as §1
[12] = Metabolic stability in mouse liver microsomes assessed as intrinsic clearance preincubated for 5 mins followed by NADPH addition measured upto 45 mins by LC/MS analysis; format: ADME, Microsome; details: time < 50 min, read-out: CLH; method in brief: as §1
[13] = Clearance in ICR mouse at 1 mg/kg, iv measured for 0.08 to 24 hrs by LC-MS/MS analysis; format: ADME, organism-based; details: in vivo, time 0.08-24 hrs; method in brief: as §5
[14] = Metabolic stability in human liver microsomes assessed as compound remaining preincubated for 5 mins followed by NADPH addition measured immediately by LC/MS analysis; format: ADME, Microsome; details: read-out: Stability; method in brief: as §3
[15] = Metabolic stability in mouse liver microsomes assessed as compound remaining preincubated for 5 mins followed by NADPH addition measured after 30 mins by LC/MS analysis; format: ADME, Microsome; details: time 35 min, read-out: Stability; method in brief: as §3
Staphylococcus aureus [16] = test: Antibacterial activity against ampicillin-resistant Staphylococcus aureus 669 assessed as bacterial growth inhibition incubated for 18 hrs by CLSI based broth microdilution method; format: functional
Method in brief: (§6)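 Broth microdilution to CLSI guidelines. Log-phase bacteria grown in Mueller Hinton broth, diluted, then exposed to 2-fold serial dilutions of compound (128 to 0.25 µg/mL or 2 to 0.004 µg/mL). Incubated aerobically 18 h at 37 °C. Growth read as OD600. MIC = lowest concentration giving ≥90% growth inhibition. Three independent assays.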

Staphylococcus aureus [17] = test: Antibacterial activity against Staphylococcus aureus ATCC25923 assessed as bacterial growth inhibition at 1 to 8 times MIC measured after 12 hrs by time kill curve assay relative to control; format: functional
Method in brief: (§7)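 Time-kill: log-phase cultures diluted to about 10^6 CFU/mL in MHB with compound at 1×, 2×, 4× or 8× MIC (vancomycin at 2× MIC), shaken at 37 °C. Samples taken at 3, 6, 12 and 24 h, serially diluted and plated on LB agar. Colonies counted after 24 h at 37 °C; detection limit 10^3 CFU/mL.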

Klebsiella pneumoniae = test: Antibacterial activity against Klebsiella pneumoniae 14578 assessed as bacterial growth inhibition incubated for 18 hrs by CLSI based broth microdilution method; format: functional; method in brief: as §6
[18] = Half life in ICR mouse at 5 mg/kg, po measured for 0.25 to 24 hrs by LC-MS/MS analysis; format: ADME, organism-based; details: in vivo, time 0.25-24 hrs; method in brief: as §4
Bacillus subtilis [19] = test: Antibacterial activity against Bacillus subtilis ATCC9372 assessed as reduction in bacterial count at 2 times MIC measured for 3 hrs by time kill curve assay; format: functional, organism-based; method in brief: as §7
Staphylococcus aureus [20] = test: Induction of resistance in Staphylococcus aureus ATCC29213 assessed as fold increase in MIC at 0.5 times MIC after 18 passages incubated for 24 hrs by resistance development assay; format: functional
Method in brief: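 Serial passage of S. aureus ATCC29213. Initial MIC was found by broth microdilution. Bacteria from the 0.5 × MIC tubes (duplicate) were diluted to about 5 × 10^5 CFU/mL and re-exposed to compound for 24 h at 35 °C, then fold increase in MIC was determined. Repeated for 18 passages, with norfloxacin as comparator.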

[21] = Metabolic stability in human liver microsomes assessed as compound remaining preincubated for 5 mins followed by NADPH addition measured after 45 mins by LC/MS analysis; format: ADME, Microsome; details: time 50 min, read-out: Stability; method in brief: as §3
[22] = AUC (0 to t) in ICR mouse at 5 mg/kg, po measured for 0.25 to 24 hrs by LC-MS/MS analysis; format: ADME, organism-based; parameters: time lower 0.25 hrs, dose 5 mg/kg, time upper 24 hrs, route po; details: in vivo; method in brief: as §4
Bacillus subtilis [23] = test: Antibacterial activity against Bacillus subtilis 618 assessed as bacterial growth inhibition incubated for 18 hrs by CLSI based broth microdilution method; format: functional; method in brief: as §2

Cc1cc(Cl)ccc1-c1cccc(COc2ccc(F)c(C(N)=O)c2F)c1
half-life [1]: 0.226 h
MIC (Staphylococcus aureus [2]): 0.25 µg/mL (≈ 0.645 µM)
remaining at 0.75 h [3]: 0.46%
MIC (Bacillus subtilis [4]): 0.031 µg/mL (≈ 0.0799 µM)
AUC(0-inf) [5]: 559 ng·h/mL
MIC (Staphylococcus aureus [6]): 0.125 µg/mL (≈ 0.322 µM)
Selectivity ratio (Bacillus subtilis [7]): 4
remaining at 5 min [8]: 53.1%
Cmax [9]: 429 ng/mL
AUC(0-t) [10]: 178 ng·h/mL
half-life [11]: 1.87 h
CLint scaled [12]: 1070 mL/min/kg
CL [13]: 94.713 mL/min/kg
remaining at 0 min [14]: 100%
remaining at 0.5 h [15]: 1.74%
MIC (Staphylococcus aureus [16]): 0.06 µg/mL (≈ 0.155 µM)
inhibition (INH) (Staphylococcus aureus [17]): 100%
MIC (Klebsiella pneumoniae): > 128 µg/mL
half-life [18]: 2.26 h
Activity (Bacillus subtilis [19]): Active
fold change (FC) (Staphylococcus aureus [20]): 4
remaining at 0.75 h [21]: 75%
AUC(0-t) [22]: 544 ng·h/mL
MIC (Bacillus subtilis [23]): 0.008 µg/mL (≈ 0.0206 µM)
